Measured values collected from several papers.
Protocols differ between the studies behind these lines.
Target: Inhibitor of nuclear factor kappa-B kinase subunit beta (IKBKB, Homo sapiens, UniProt O14920)
One construct used (O14920 1-756): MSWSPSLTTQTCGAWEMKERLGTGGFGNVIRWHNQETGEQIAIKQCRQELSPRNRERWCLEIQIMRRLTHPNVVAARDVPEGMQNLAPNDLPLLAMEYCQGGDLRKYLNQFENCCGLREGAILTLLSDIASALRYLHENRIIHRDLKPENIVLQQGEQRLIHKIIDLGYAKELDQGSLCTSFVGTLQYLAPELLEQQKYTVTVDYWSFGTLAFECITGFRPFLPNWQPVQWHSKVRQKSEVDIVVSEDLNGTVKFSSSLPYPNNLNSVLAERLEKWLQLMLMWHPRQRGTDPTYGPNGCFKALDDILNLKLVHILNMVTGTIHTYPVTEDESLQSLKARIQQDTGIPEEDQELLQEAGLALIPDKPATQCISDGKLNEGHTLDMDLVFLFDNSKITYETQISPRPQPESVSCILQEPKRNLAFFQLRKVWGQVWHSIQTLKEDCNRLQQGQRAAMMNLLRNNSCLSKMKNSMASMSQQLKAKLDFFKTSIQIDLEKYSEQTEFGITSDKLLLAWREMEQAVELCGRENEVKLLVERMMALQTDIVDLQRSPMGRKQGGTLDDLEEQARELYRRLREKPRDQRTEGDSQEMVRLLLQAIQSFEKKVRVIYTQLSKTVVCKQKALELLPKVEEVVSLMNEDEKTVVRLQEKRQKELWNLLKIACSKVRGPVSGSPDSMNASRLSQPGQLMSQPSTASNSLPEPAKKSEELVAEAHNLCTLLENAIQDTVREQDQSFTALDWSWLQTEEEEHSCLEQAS

SMILES	assay	conditions	endpoint	value
C=CC(=O)N1CCC[C@@H](n2nc(-c3ccc(Oc4ccccc4)cc3)c3c(N)ncnc32)C1	enzyme activity, inhibitor	1 µM	inhibition	30%
C#Cc1cnc(Nc2ccnc(CO)c2)nc1Nc1ccccc1S(C)(=O)=NC#N (centres unmarked)	cell-free assay	1 µM	remaining signal	97%
CO[C@@H]1[C@H](N(C)C(=O)c2ccccc2)C[C@H]2O[C@]1(C)n1c3ccccc3c3c4c(c5c6ccccc6n2c5c31)C(=O)NC4	enzyme activity, inhibitor	1 µM	inhibition	13%
Cc1ccc(NC(=O)c2ccnc(C(F)(F)F)c2)cc1-c1cc(OCCO)nc(N2CCOCC2)c1	binding, competition with immobilised ligand	1 µM	remaining binding	97%
COc1ccc2oc(-c3ccc4nc(N)oc4c3)c/c(=N\c3ccccc3NC(=O)CCN)c2c1	binding	1 µM	remaining binding	102%
N#Cc1ccc(NC(=O)Nc2ccccc2)cc1	cell-free assay, competition with immobilised ligand	25 µM	remaining binding	100%
CN1CCN(C(=O)c2ccc(NC(=O)Nc3ccc(N(C)c4ccnc(Nc5ccc(CS(C)(=O)=O)cc5)n4)cc3)cc2)CC1	binding, competition with immobilised ligand	1 µM	remaining binding	70%
CCCCC(=O)Nc1ccc(-c2ccc3ncn(CCC)c(=O)c3c2)cn1	binding, competition with immobilised ligand	0.5 µM	remaining binding	100%
